Source: PubChem (Broad Institute)
Most compounds without a hit are left out; they make up all but 2.6% or so of the library.
PvdQ acylase = P. aeruginosa PvdQ acylase inhibitors, primary screen, biochemical, fluorescence, plate reader and imaging, single point; purified PvdQ acylase; inhibition, % at 10 µM; 0.063% of 340,000 active; in the data active = inhibition above about 30%, passing the limit was not always enough; inconclusive = no clear call, values can overlap the other calls;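 also: 0% = vehicle neutral wells and 100% = reference inhibitor wells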
SR-BI DiI inh = inhibitors of SR-BI mediated HDL lipid uptake, primary screen, ldlA[mSR-BI] cells, fluorescence, single point. ldlA[mSR-BI] CHO cells, DiI-HDL uptake fluorescence, 3 h. inhibition, % at 12.5 µM. 0.96% of 320,000 active. AID 488896, 2010;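 active = mean replicate inhibition of at least 70% and a set share of replicates each scoring 70 or more; inconclusive = meets just one of the two criteria; inactive = fails both criteria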;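 also: 0% = median of neutral control wells and 100% = median of positive control wells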
SR-BI uptake up = activators of SR-BI mediated DiI-HDL uptake, primary screen, ldlA[mSR-BI] CHO cells, DiI fluorescence. activation, % at 12.5 µM. 0.096% of 320,000 active. 3 h; 100 = double the neutral-control signal;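 active = mean replicate activation of at least 60% and every replicate at or above 60%; inconclusive = mean or all-replicate condition met, but not both; inactive = mean below 60% and not all replicates reaching 60%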;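 also: 0% = median plate neutral-control signal and 100% = twice that signal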
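Material – SR-BI-overexpressing, LDLR-lacking CHO cells · Medium – BSA-supplemented, HEPES-buffered Ham's F12, pH 7.4 · Doses – single concentration · Times – compound with DiI-HDL co-incubation, 3 h at 37 °C · Measured by – bottom-read fluorescence, 550/595 nm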
dFosB act = activators of delta FosB homodimer, primary screen, biochemical, fluorescence polarization, TAMRA-CDK5 oligo, single point; 0.99% of 340,000 active; AID 493131, 2011; purified delta FosB; percent of positive-control signal above neutral wells; activation, % at 25 µM; Protein FosB (Mus musculus), P13346;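 active = mean activation above about 17%, with every replicate also reaching it, limit read from the data, passing the limit was not always enough; inconclusive = only one of the two conditions met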
Target sequence (P13346 whole entry, looked up): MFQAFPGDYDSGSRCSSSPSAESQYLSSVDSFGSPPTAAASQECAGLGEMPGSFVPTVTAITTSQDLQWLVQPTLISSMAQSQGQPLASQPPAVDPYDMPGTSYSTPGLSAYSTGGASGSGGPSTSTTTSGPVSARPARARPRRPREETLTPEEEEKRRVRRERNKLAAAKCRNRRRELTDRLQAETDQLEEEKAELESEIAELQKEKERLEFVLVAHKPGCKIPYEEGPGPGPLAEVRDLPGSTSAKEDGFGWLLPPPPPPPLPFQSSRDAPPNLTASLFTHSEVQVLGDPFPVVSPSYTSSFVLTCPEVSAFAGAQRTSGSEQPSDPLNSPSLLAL
rRNA inh HTS = reduced GFP signal of wild-type E. coli, primary screen, bacterial rRNA inhibitor project, GFP/RFP fluorescence, OD600, single point | E. coli WT GFP vs humanized-ribosome RFP mutants, 24 h; hits give low values; DMSO median 0, no signal -100 | GFP signal change (wild-type ribosome), % (test concentration not listed) | 1.6% of 350,000 active;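 active = significant combined selectivity score with lowered wild-type GFP, culture density cut under 30%, mutant RFP and density less affected; inactive = any of these conditions unmet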
XiGFP reactiv = activators of inactive X chromosome reactivation, primary screen, imaging, XiGFP fibroblasts, GFP high-content imaging, set 2. XiGFP mouse fibroblasts, % GFP-positive cells imaging, 3 d; cells co-treated with 5-aza-dC sensitizer; scaled so ellipticine positive control = 100%. activation, % at 7.58 µM. 0.055% of 360,000 active. AID 743238, 2013;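 active = mean normalized replicate activation at least 10% and every replicate at or above 10%; inconclusive = only one of the two criteria met; inactive = mean below 10% and not all replicates reach 10%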;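 also: 0% = median of on-plate neutral control wells and 100% = ellipticine 6 µM median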
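Schedule: 3 d treatment, 15 min room-temperature fixation; system: 68-5-11 XiGFP fibroblast line; buffer or medium: DMEM plus 5-aza-dC sensitizer; control set: ellipticine 6 µM positive control; compound: one concentration, pinned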
Active calls of the source: *; u = inconclusive; x = not tested or not shown.

SMILES	PvdQ acylase	SR-BI DiI inh	SR-BI uptake up	dFosB act	rRNA inh HTS	XiGFP reactiv
COc1ccc(Nc2nc(NCc3ccco3)nc(N/N=C/c3ccc(O)cc3)n2)cc1	-6.7	41.9	-41.9	41.8*	-8.0	0.0
Cc1cccc2c1-c1sc(C(=O)Nc3nccs3)cc1CO2	-8.7	66.4	-66.4	u	-13.8	0.0
NC(=S)NN=C1CCCCC12CCCC2	-16.0	75.0*	-75.0	-0.9	1.6	0.1
CCOc1cc(/C=C2/C(=N)N3C=CSC3=NC2=O)ccc1OCCCOc1ccccc1C	-9.5	101.8*	-101.8	-3.9	x	x
CCOc1ccc(OCCCC(=O)NCCOc2ccccc2OC)cc1	3.0	-0.7	0.7	1.1	6.5	0.0
CO[C@H]1CN(C)C(=O)c2cc(NC(=O)C3CC3)ccc2OC[C@H](C)N(C(=O)C2CCOCC2)C[C@@H]1C	x	x	x	x	4.1	0.3
O=C(Nc1ccccc1N1CCCCC1)c1ccco1	-16.6	28.8	-28.8	8.7	x	x
Cc1cc(OC(C)C(=O)NCC(O)c2ccccc2)c2c(C)c(C)c(=O)oc2c1 (stereo unspecified)	-1.9	-180.0	u	-10.8	-1.6	0.1
COc1cc(C2CC(=O)Oc3cc(O)ccc32)cc(OC)c1OC (stereo unspecified)	-0.5	-8.9	8.9	-0.4	2.0	0.2
CN(Cc1ccccc1)C(=O)c1[nH]cnc1C(=O)NCc1ccc(CNC(=O)OC(C)(C)C)cc1	8.9	1.6	-1.6	-3.4	-12.3	0.0
COc1ccc(OC)c(/C=C/C(=O)Oc2ccc(C(C)=O)cc2)c1	0.8	3.6	-3.6	1.0	-24.0*	0.2
C=CC(=O)Nc1cccc(N(C)c2ccnc(Nc3ccc(N4CCN(C)CC4)cc3)n2)c1	3.7	5.2	-5.2	45.8*	x	x
COc1ccc(CC(=O)Nc2cccc(-c3ccc4nnc(C)n4n3)c2)cc1OC	-11.4	x	x	72.7*	-17.9	-0.1
COc1ccc(CN(C)C[C@H]2OCCCC[C@@H](C)Oc3ccc(NS(=O)(=O)c4c(C)noc4C)cc3C(=O)N([C@H](C)CO)C[C@@H]2C)cc1	x	x	x	x	0.5	-1.1
Oc1cccc(C=Nc2cccc3ccccc23)c1O	11.4	-7.2	7.2	-8.7	-31.8*	0.7
O=C(CN1CCC(n2nnc3cc(F)ccc32)CC1)N1CCc2ccccc2C1	-14.7	9.0	-9.0	-7.1	-23.1*	x
COc1ccc(CNC(=O)Nc2cccc(Cl)c2)cc1	-14.4	14.3	-14.3	24.4*	x	x
Cc1ccc2c(c1)-c1c(cnn1CC(=O)NC(C)CCc1ccco1)CO2 (stereo unspecified)	-17.5	61.4	-61.4	-3.4	8.7	0.0
COc1ccc(NS(=O)(=O)c2cccc(C(=O)N/N=C/c3cn(-c4ccccc4)nc3-c3ccccc3)c2)cc1	-2.9	96.5*	-96.5	u	9.5	-0.1
Cc1cc(=O)[nH]c(SCC(=O)Nc2nnc(CC(C)C)s2)n1	-2.2	-7.6	7.6	-3.2	x	x
Cc1noc(C)c1NC(=O)N(C)C[C@@H]1OCCCC[C@@H](C)Oc2ccc(NC(=O)NC3CCCCC3)cc2C(=O)N([C@@H](C)CO)C[C@H]1C	x	x	x	x	0.8	0.3
Cc1ccc2sc(N(CCCN(C)C)C(=O)c3ccc(S(=O)(=O)N4CCCCCC4)cc3)nc2c1C	2.5	8.0	-8.0	-19.3	-57.5	0.2
O=C(COC(=O)c1cc(S(=O)(=O)Nc2ccccc2Cl)ccc1O)Nc1ccc(F)c(F)c1F	-4.2	-11.8	11.8	24.7*	8.0	0.1
CCOC(=O)C1CCN(c2ncnc3c(C)csc23)CC1	-10.4	x	x	-8.5	-25.4*	0.4
Cc1nc(C)c(C(=O)O)c(-c2ccsc2)c1C(=O)O	x	x	x	x	11.5	0.0
SMILES	PvdQ acylase	SR-BI DiI inh	SR-BI uptake up	dFosB act	rRNA inh HTS	XiGFP reactiv
C/[N+]([O-])=C/c1c(OCc2ccccc2)ccc2ccccc12	7.9	-8.2	8.2	-6.4	-35.8*	0.0
CCCCCCCc1c(O)nc(SCCN(C)C)[nH]c1=O	-17.1	-271.7	271.7*	1.7	4.7	x
Cc1ccc(NC(=O)c2cc(CC(C)C)nc3ccccc23)cc1	-12.6	53.5	-53.5	-15.9	-7.9	0.0
CCCCC(=O)Nc1nc(C)c(-c2csc(Nc3cc(OC)ccc3OC)n2)s1	9.3	83.0*	-83.0	7.5	0.2	0.3
C/C(=N\NC(=O)c1ccc(CN2CCOCC2)cc1)c1ccc([N+](=O)[O-])cc1	-5.1	71.0*	-71.0	-1.2	4.5	0.1
CCCOc1cccc(-c2cc(C(=O)N/N=C/c3ccccn3)c3ccccc3n2)c1	-5.1	52.5	-52.4	-13.9	-25.9	0.0
COc1cc(/C=C(\C#N)C(=O)Nc2ccc(SC(F)F)cc2)cc(OC)c1OC	-8.8	86.0*	-86.0	-3.8	x	x
COc1ccc(NC(=O)C2CCCN(C(=O)NC3CCCCC3)C2)cc1OC (stereo unspecified)	34.3*	36.4	-36.4	-0.6	x	x
Cc1ccc(C(=O)CSc2nnc(COc3cccc4cccnc34)o2)cc1	14.6	-15.8	15.8	-2.3	-31.6*	x
COc1ccc(NC(=O)N(C)C[C@H]2Oc3c(NC(=O)NC4CCCCC4)cccc3C(=O)N([C@H](C)CO)C[C@@H]2C)cc1	-5.8	24.7	-24.7	-7.0	0.5	-0.1
CCC(C)c1nc2ccsc2c(N2CCOC2=O)c1-c1ccccc1 (stereo unspecified)	3.6	-24.3	24.3	1.5	4.7	18.8*
C=Cc1ccc(N=Cc2c(O)ccc3ccccc23)cc1	-10.0	75.1*	-75.1	-2.1	-8.3	0.0
Cc1n[nH]c(C)c1Sc1ccccc1[N+](=O)[O-]	-5.1	-6.2	6.2	2.3	-33.5*	-0.1
CC(=O)N1CCc2c(sc(NC(=O)Cc3ccc(F)cc3)c2C#N)C1	8.6	-12.0	12.0	-2.0	-1.0	0.1
COc1cccc(OCCNC(=O)c2cc([N+](=O)[O-])cc([N+](=O)[O-])c2)c1	-4.0	-9.9	9.9	-17.1	7.7	-0.1
Cc1ccc(S(=O)(=O)N/N=C\c2cn(CC(N)=O)c3ccccc23)cc1C	-6.3	-34.5	34.5	-1.3	-22.8*	0.0
CC1CN(C(=O)COC(=O)c2cccc(S(=O)(=O)N3CCc4ccccc43)c2)CC(C)O1 (stereo unspecified)	10.8	5.4	-5.4	-7.3	1.1	0.0
CCC(=O)NCCNC(=O)c1c(SC)nsc1SC	-10.7	-18.7	18.7	2.4	x	x
COc1ccccc1NC(=O)c1sc(Cl)nc1C	-8.7	14.2	-14.2	0.6	10.0	0.0
